GRIN3A LBD mod: binders of NR3A ligand-binding domain, primary screen, biophysical, differential scanning fluorimetry, uHTS. Glutamate receptor ionotropic, NMDA 3A (GRIN3A) ligand-binding domain. NR3A LBD differential scanning fluorimetry, Tm shift; 0% = protein alone, 100% = glycine-bound protein. Tm shift relative to glycine control, % at 25 µM. 2.5% of 340,000 active. AID 1259313, 2017;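 active means melting temperature shift of at least 10% of the positive control shift, at one fixed dose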
MPTP inh: mitochondrial permeability transition pore inhibitors, primary screen, biochemical, isolated mouse mitochondria, absorbance. Ca2+ swelling absorbance, 30 min. inhibition, % at 10 µM. 1.4% of 360,000 active;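 active means inhibition of 50% or more, scaled per plate between neutral and stimulator controls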;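 further: 0% = DMSO wells given calcium and 100% = 1 mM EGTA wells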
SENP1 FRET inh: human SENP1 catalytic domain inhibitors, primary screen, biochemical, FRET, uHTS | Sentrin-specific protease 1 (Homo sapiens), Q9P0U3 | recombinant SENP1 catalytic domain, CyPet-SUMO1-YPet FRET cleavage | inhibition, % at 10 µM | 0.21% of 360,000 active;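 active means inhibition at least 30% at 10 µM, raw YFP signal under a set limit, fluorescence ratio 0.5 to 1.5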;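 further: 0% = enzyme with DMSO and 100% = no enzyme wells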
Target sequence (Q9P0U3 419-644 limits assumed): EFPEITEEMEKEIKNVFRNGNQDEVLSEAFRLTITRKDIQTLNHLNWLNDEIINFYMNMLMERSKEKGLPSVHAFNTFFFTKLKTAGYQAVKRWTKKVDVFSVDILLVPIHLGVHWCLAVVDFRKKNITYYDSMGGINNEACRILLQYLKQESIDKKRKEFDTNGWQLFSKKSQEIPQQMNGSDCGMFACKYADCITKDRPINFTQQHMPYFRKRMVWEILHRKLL
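Assay system: hSENP1 catalytic domain, recombinant. Amount: SENP1 enzyme, 20 pM final. Schedule: 50 min reaction, RT, dark. Technique: FRET, CFP and YFP emission. Control set: no-enzyme wells low, DMSO-plus-enzyme wells high control.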
EBI2 antag: EBI2 receptor antagonists, beta-arrestin recruitment, primary screen, cell-based, luminescence, 7a,25-OHC stimulation, uHTS. inhibition, % at 5 µM. 0.81% of 360,000 active. 7a,25-OHC stimulated; in the data active means inhibition above about 38%;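 further: enzyme fragment complementation signal reports receptor beta-arrestin coupling in cells; 0% = agonist plus DMSO wells and 100% = wells without agonist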
Target sequence (P32249 whole entry, looked up, the tested form may be a part): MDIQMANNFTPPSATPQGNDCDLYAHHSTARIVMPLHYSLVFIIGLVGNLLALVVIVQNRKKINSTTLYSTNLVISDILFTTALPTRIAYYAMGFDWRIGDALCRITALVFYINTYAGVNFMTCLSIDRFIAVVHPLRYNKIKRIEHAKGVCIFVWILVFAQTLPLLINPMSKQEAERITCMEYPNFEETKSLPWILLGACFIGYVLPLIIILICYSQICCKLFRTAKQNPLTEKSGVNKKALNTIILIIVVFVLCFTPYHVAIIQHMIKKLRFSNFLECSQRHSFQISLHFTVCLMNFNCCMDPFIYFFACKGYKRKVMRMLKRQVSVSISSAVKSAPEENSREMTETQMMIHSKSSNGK
* = called active by the depositor; . = no result shown. Hits are enriched below; roughly 4.4% of the tested compounds scored in any of these assays.

SMILES	GRIN3A LBD mod	MPTP inh	SENP1 FRET inh	EBI2 antag
CCOC(=O)CSc1nnc(Cc2ccccc2)n1-c1cccc(Cl)c1	733*	2	1	-4
FC(F)(F)c1cccc(NC(=S)NCCc2ccccn2)c1	-8	10	-3	-17
O=[N+]([O-])c1cccc(N/N=C/c2cccc3ccccc23)c1	25*	32	5	8
O=C(Cc1cccs1)Nc1cccc(C(=O)Nc2ccc(C(=O)O)cc2)c1	23*	-2	3	-1
O=C1CC(C(=O)Nc2cccc(Cl)c2)n2ncnc2N1 (stereo unspecified)	1	-1	1	2
COc1cc(/C=C2\SC(=S)N(C(Cc3ccccc3)C(=O)O)C2=O)ccc1O (stereo unspecified)	-1	8	-1	-7
N#CCSc1nc(-c2ccccc2)c2cc(Cl)ccc2n1	18*	1	0	12
COc1ccccc1-c1noc(CCC(=O)Nc2cccc(C)c2)n1	14*	-2	2	8
COc1ccc([C@H]2CC(=O)C=C(c3ccc4c(c3)OCO4)C2)cc1	0	0	0	35
COCc1c(C(=O)N/N=C\c2ccccn2)nnn1-c1nonc1N	-2	-2	-5	4
CC(=O)Nc1ccc(C2=NNC(=Nc3cccc(S(=O)(=O)N(C)C)c3)SC2)cc1	12*	0	-5	13
O=C(CSc1nnc(SCc2ccc(Cl)cc2)s1)N/N=C/c1c[nH]c2ccccc12	24*	0	3	21
O=C(O)c1cccc(Nc2nc3ccccc3nc2NS(=O)(=O)c2ccccc2)c1	-2	0	-1	-5
O=C(Nc1cccc(O)c1)c1cccc(C(=O)Nc2cccc(O)c2)c1	34*	2	1	1
Cc1ccc(N=Nc2c(N)n[nH]c2N)cc1	-2	0	0	-5
COc1cc(C(C(=O)NC2CCCCC2)N(C(=O)Cc2c[nH]c3ccccc23)c2ccc(C)cc2)cc(OC)c1OC (stereo unspecified)	26*	0	-4	18
CCOC(=O)c1ccc(Nc2ccc(C(C)=O)cc2)cc1	.	1	3	-3
CCn1c2ccccc2c2cc(/C=N/NC(=O)c3ccc(O)cc3)ccc21	38*	-3	-3	11
COCCn1c(=NC(=O)c2ccc3c(c2)OCCO3)sc2cc(S(N)(=O)=O)ccc21	-2	-2	-2	11
O=C(O)Cc1c(C(=O)O)[nH]c2ccc(C(=O)O)cc12	0	0	-1	-6
Cc1n[nH]c(C)c1CS(=O)(=O)c1ccccc1	-3	1	0	1
CN1CCN(S(=O)(=O)c2ccc(-c3ccc(Cl)cc3)cc2)CC1	3	1	3	3
CCNC(=S)Nc1ccc2c(c1)oc1ccccc12	10*	42	0	13
CC(C)[C@@H](N)C(=O)N/N=C/c1ccc2nccnc2c1	11*	0	-20	-9
C/C(=N/NC(=O)c1ccc(C)s1)c1cccc(NC(=O)c2ccoc2C)c1	-26	-1	0	11
SMILES	GRIN3A LBD mod	MPTP inh	SENP1 FRET inh	EBI2 antag
O=C(Nc1ccc(Cl)c(Cl)c1)OCCNC(=O)c1cccc(Cl)c1	13*	28	2	8
CC(CN1c2ccccc2Sc2ccccc21)N(C)C (stereo unspecified)	1	3	-1	-9
N#Cc1cccc(OC(=O)C2CCN(C(=O)c3ccc(F)cc3)CC2)c1	.	0	0	-2
CN(C)CC(CCC(CN(C)C)C(=O)c1ccccc1)C(=O)c1ccccc1 (stereo unspecified)	-1	-1	1	47*
CC(C)NC(=O)C1C(c2ccccc2)=Nc2ccccc2N1C(=O)c1cc(Cl)cc(Cl)c1 (stereo unspecified)	.	2	1	-3
S=c1[nH]nc(-c2ccccn2)n1/N=C/c1ccc(Cl)cc1	3	-1	2	1
O=C(COC(=O)c1ccc(Cl)c(S(=O)(=O)N2CCOCC2)c1)Nc1ccc2[nH]c(=O)[nH]c2c1	-1	0	0	-11
Cc1nccc(-c2cccc(N/N=C(\C#N)C(=O)c3ccccc3)c2)n1	0	34	0	3
O=C(O)c1ccc(COc2ccccc2Cl)cc1	13*	-1	0	-14
COc1ccc(-c2cn[nH]c2-c2ccc(OCc3ccc([N+](=O)[O-])cc3)cc2O)cc1OC	15*	19	1	16
CC1(C)CC[C@]2(C(=O)O)CC[C@]3(CO)C(=CCC4[C@@]5(C)C[C@H](O)[C@H](O)[C@@](C)(C(=O)O)C5CC[C@]43C)[C@@H]2C1 (stereo partly specified)	14*	0	0	-4
Cc1cc2nsnc2c(S(=O)(=O)NCC(=O)O)c1C	-1	-1	0	1
Cc1[nH]c2ccccc2c1/C=N/NC(N)=S	-1	2	-1	-7
CN(C)S(=O)(=O)c1ccc2nnn(OCC(=O)NC34CC5CC(CC(C5)C3)C4)c2c1	12*	1	0	-6
O=C(/C=C/c1ccccc1Cl)Nc1ccccc1	20*	24	0	0
O=C(N/N=C/c1ccc2c(c1)OCO2)C(=O)Nc1ccccc1Cl	14*	1	1	9
CCOC(=O)C1CCN(Cc2ccc(OCc3ccccc3)c(OC)c2)CC1	-1	0	0	1
O=C(Nc1ccc(Cl)c([N+](=O)[O-])c1)c1ccco1	-3	0	2	2
O=C(CCCc1c[nH]c2ccccc12)NCCc1c[nH]c2ccccc12	15*	2	-3	33
COC(=O)/C=C1/SC(=NC(=O)c2ccccc2)NC1=O	-8	-1	2	-7
O=[N+]([O-])c1ccc(Nc2nc(N/N=C/c3cccc(F)c3)nc(N3CCCC3)n2)cc1	25*	5	1	16
O=C(NCCCl)Nc1cccc(Br)c1	-4	0	1	-5
O=C(COC(=O)c1ccccc1F)Nc1ccc(S(=O)(=O)N2CCOCC2)cc1	-1	-1	0	4
COC(=O)c1ccc(COC(=O)C(CCSC)NC(=O)COc2ccccc2)cc1 (stereo unspecified)	22*	1	6	2
COC(=O)c1ccc(NC(=O)CN2CCN(c3ccccn3)CC2)cc1	-1	0	-1	4
Cc1ccc2nc(N/N=C/c3ccccc3F)nc(-c3ccccc3)c2c1	13*	18	-39	17
CCCCn1nnnc1C(c1cc2ccccc2o1)N1CCOCC1 (stereo unspecified)	.	1	0	-2
Cc1onc(-c2ccccc2)c1C(=O)NC(=S)Nc1sc2c(c1C#N)CCCC2	11*	42	-7	1
O=C1C=CC(=Nc2ccc3c(c2)Cc2cc(F)ccc2-3)O1	23*	-2	1	0

Compound activity: PubChem BioAssay, Sanford-Burnham Center for Chemical Genomics
